Screening data (PubChem)
Only a selection was taken, and hits are over-represented in it overall.
CHOP UPR activ = activators of apoptotic arm of unfolded protein response (CHOP); CHO-CHOP luciferase reporter, UPR activation, luminescence; percent of tunicamycin response over DMSO baseline; activation, % at 10 µM; actives 0.34% (n = 330,000);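 active = at 10 µM dose, activation of 40% or more, normalized to positive control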;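 also: 100% = tunicamycin at 10 µg/mL and 0% = DMSO alone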
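System: CHO-CHOP luciferase reporter cell line | Buffer or medium: F12 medium containing 10% fetal bovine serum | Doses: One dose, 10 µM in 0.5% DMSO | Times: 6 h compound exposure at 37 °C after overnight seeding | Signal: Luciferase luminescence | Read-out: % activation vs tunicamycin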
CHOP inh = blocks CHOP induction under ER stress | CHO-K1 CHOP-promoter luciferase, tunicamycin-induced, 15-18 h | inhibition, % at 10 µM | actives 3.8% (n = 220,000) | AID 2732;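 active = compounds that reduced the stress-induced luciferase reporter signal by more than about 70% of percent inhibition, limit read from the data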;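 also: 0% = tunicamycin plus vehicle and 100% = wells without tunicamycin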
Dynein transport = dynein cargo transport inhibition. 3617.4 mouse cells, GR-EGFP nuclear translocation imaging; test concentration mostly 20 µM; stimulated with dexamethasone, 1 µM; stronger effect = lower value. z-score, hits read low. actives 0.47% (n = 220,000). AID 1381;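 active = plate z-score of nuclear minus cytoplasmic receptor signal below a set negative limit, without overly bright fluorescence or cell loss, cut at about -3.5 in these data, passing the limit was not always enough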;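 also: z-score of nuclear minus cytoplasmic ring GR-EGFP intensity difference per well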
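Buffer or medium: tet-free, stripped-serum medium; Also added: dexamethasone, 1.0 µM final; Technique: high-content fluorescence imaging after fixation; Times: 48 h induction, 1 h compound, 30 min dex at 37 °C; Read-out: per-cell GR-EGFP intensity, nucleus versus surrounding cytoplasmic ring, well-averaged.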
T cruzi inh = blocks replication of Trypanosoma cruzi; T. cruzi beta-gal in NIH3T3, luminescence, 90 h; inhibition, % (concentration not given with the values); actives 1.4% (n = 300,000); AID 1885;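 active = mean inhibition across valid replicates above about 55%, limit read from the data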;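 also: signal also drops with host cell toxicity which is not excluded here; 0% = plate median of DMSO wells and 100% = zero luminescence signal; higher percent means less beta-gal luminescence so fewer parasites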
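System – NIH/3T3 host cells with β-galactosidase reporter T. cruzi · Doses – single 50 nL compound addition per well in DMSO · Reagent – 5000 T. cruzi trypomastigotes/well · Medium – Low-serum DMEM with 2% FBS · Timing – ≥90 h infection period, 3 h prior cell attachment · Evaluation – parasite load inhibition, % · Technique – GalScreen luminescence, 60 min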
L major viab = inhibitors of Leishmania major promastigote growth. inhibition, % at 10 µM. Leishmania major promastigotes, resazurin fluorescence viability. actives 9% (n = 200,000). AID 1063; in the data active = inhibition above about 50%;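 also: promastigotes grown with compound for 44 hours at 28 °C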
XBP1 UPR activ = activators of adaptive arm of unfolded protein response (XBP1) | AID 463104 | actives 0.33% (n = 330,000) | CHO-XBP1 luciferase reporter, IRE1-XBP1 UPR activation, luminescence; percent of tunicamycin response, DMSO as zero | activation, % at 20 µM;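 active = versus positive control, 20 µM dose yields 30% or more activation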;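 also: 100% = tunicamycin at 10 µg/mL and 0% = DMSO only wells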
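Material: IRE1-XBP1 luciferase reporter CHO line / Quantity: one thousand reporter cells per well / Buffer or medium: F12 with 10% serum / Compound: 20 µM single concentration, DMSO 1% / Times: 6 h treatment, 37 °C / Detection: Steady-Glo luciferase glow luminescence, 10 min after reagent addition / Benchmarks: tunicamycin high, DMSO low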
Numbers without * were called inactive; nt = not tested or not shown.

SMILES	CHOP UPR activ	CHOP inh	Dynein transport	T cruzi inh	L major viab	XBP1 UPR activ
CN(C)c1ccc(-n2cccc2/C=C/[N+](=O)[O-])cc1	17.3	92.0*	-1.82	16.3	97.2*	1.1
CCOC(=O)N1CCN(C(=O)CNS(=O)(=O)c2c(C)cc(C)cc2C)CC1	0.9	nt	nt	-12.0	nt	4.2
CCCC[n+]1c2ccccc2cc2ccccc21	2.3	nt	nt	68.2*	nt	0.8
COc1ccc(Cl)cc1NC(=O)c1[nH]c(C)c(C(C)=O)c1C	1.8	nt	nt	-4.9	nt	4.4
O=C(CN(C(=O)c1csnn1)c1ccc(Cl)cc1)NCc1ccc2c(c1)OCO2	2.7	nt	nt	-5.4	nt	3.2
Cc1cc(F)c(F)c(C(=O)N2CCC(C)CC2)c1Cl	0.1	10.1	0.492	-13.4	5.0	-1.7
CC(=O)c1c(Cl)nc2ccc(Br)cc2c1-c1ccccc1	3.2	nt	nt	1.3	nt	2.1
Nc1c(S(=O)(=O)c2cc(Cl)ccc2Cl)c2nc3ccccc3nc2n1CCN1CCOCC1	0.0	10.2	-0.784	42.6	80.3*	-0.1
O=C(N/N=C/c1ccc(O)cc1)c1cccc(C(F)(F)F)c1	-2.3	43.3	-0.378	-18.3	10.6	-0.9
Cc1ccc(CNC(=O)c2cc3c(s2)CS(=O)(=O)C3)cc1	0.1	nt	nt	8.6	nt	-2.0
COc1ccc(CNCc2cccc(OC)c2OC)cc1Br	1.4	19.8	0.187	-9.2	7.2	-0.1
CCN(CC)CCCN(C(=O)c1ccco1)c1nc(-c2ccc(C)cc2)cs1	2.5	-8.2	-0.748	32.8	71.7*	5.5
CN1CCN(CCOc2ccc(Cc3ccccc3)cc2)CC1	2.7	nt	nt	54.8*	nt	-3.2
Cc1cc(O)c(C(=O)/C=C/c2ccc(Cl)cc2)c(=O)o1	5.4	nt	nt	-3.3	nt	-4.7
Cc1cccc(S(=O)(=O)c2c(N)n(Cc3ccco3)c3nc4ccccc4nc23)c1	1.8	57.3	-0.464	-16.0	77.7*	-3.2
O=S(=O)(Cc1cc(Sc2ccc(Cl)cc2)nc(-c2ccccc2)n1)c1ccccc1	-0.4	3.2	0.606	54.6*	2.1	-1.7
COc1ccc(/C=N/Nc2cc(C)nc(N)n2)cc1	6.3	-11.6	1.77	1.2	60.4*	2.3
Cc1ccc(NCc2ccc(C)s2)cc1	3.3	nt	nt	71.4*	nt	8.1
Cc1ccc2nc(-c3ccc(NC(=O)Cc4cccs4)cc3)[nH]c2c1	3.6	79.4*	-0.498	5.2	-1.4	4.4
Cc1ccc(C(=O)CSc2nc(C(C)C)nc3ccccc23)cc1	2.7	-4.7	-0.0946	1.4	8.3	1.4
COc1ccc(/C=C(\C#N)C(=O)OCC(=O)NCc2ccccc2)cc1	-0.2	2.9	-0.0705	-2.6	-1.5	-3.2
Cc1nnc(SCC(=O)Nc2cccc(S(N)(=O)=O)c2)n1-c1ccccc1	1.7	nt	nt	-8.5	nt	1.9
O=C(C1CCCN(S(=O)(=O)c2cccs2)C1)N1CCc2ccccc2C1 (configuration not stated)	-1.1	55.8	-0.836	nt	4.3	-3.8
CCOC(=O)/C=C1\SCC(=O)N1CC(=O)NC(c1ccccc1)c1ccccc1	-0.7	46.9	0.0472	5.4	77.3*	-1.7
O=C(NCC1CCCCC1)c1ccccc1[N+](=O)[O-]	1.8	nt	nt	-17.7	nt	-5.5
SMILES	CHOP UPR activ	CHOP inh	Dynein transport	T cruzi inh	L major viab	XBP1 UPR activ
COc1ccc(-c2nc(CN(CC3CCC(=O)N3)C(C)C)c(C)o2)c(C)c1C (configuration not stated)	3.8	29.4	1.1	7.2	79.2*	-1.7
O=C(NC1CCCC1)C(c1ccsc1)N(Cc1ccco1)C(=O)Cc1cccs1 (configuration not stated)	-0.1	-17.3	1.36	0.2	62.3*	-4.7
CC(=O)c1ccccc1Oc1ncnc(N)c1[N+](=O)[O-]	1.4	nt	nt	4.0	nt	1.3
CC1CCCC(C)N1c1ccc(S(=O)(=O)N2CCOCC2)cc1Cl (configuration not stated)	-1.0	nt	nt	33.0	nt	0.3
COc1ccc2c(c1)sc(=N)n2C	0.4	10.7	-0.584	72.0*	100.5*	-2.6
S=C(NCC1CCCO1)NC1CCCCC1 (configuration not stated)	-1.6	-0.6	-0.515	-7.8	-5.3	0.6
Cc1ccc(/C=N/n2c(C3CCCCC3)n[nH]c2=S)cc1	-1.1	nt	nt	-0.3	nt	-4.0
O=C(Cc1ccc(F)cc1)NCCS(=O)(=O)N1CCN(c2cccc(Cl)c2)CC1	-0.3	nt	nt	-8.7	nt	-2.6
O=C(OCc1cccc(C(F)(F)F)c1)c1ccc[nH]c1=O	1.2	nt	nt	-15.0	nt	0.9
Cc1cc(NC(=O)COC(=O)c2ccccc2Cl)no1	3.1	nt	nt	nt	nt	-1.1
O=C(Nc1ccc2c(c1)OCO2)C1CCN(C(=O)c2ccc(Cl)cc2)CC1	1.1	23.3	-0.886	5.1	-5.0	-4.6
O=[N+]([O-])c1cn(-c2nc(-c3ccco3)cc(C(F)(F)F)n2)cn1	0.1	-6.9	0.0814	64.6*	0.8	1.7
Cc1cccc(N2CCN(CC(=O)Nc3ccc(-n4cnnn4)cc3)CC2)c1C	-4.9	94.1*	0.515	4.0	-2.5	0.5
COc1ccc(N2CCN(C(=O)C3CCCN3S(=O)(=O)c3cccc4nsnc34)CC2)cc1 (configuration not stated)	-0.3	nt	nt	-2.6	nt	-2.2
COc1ccc(S(=O)(=O)N2CCc3ccccc32)cc1OC	-0.6	nt	nt	-0.9	nt	-4.7
COc1ccc(CCN2C(=O)N[C@@H](C(C)C)C2=O)cc1	-0.3	nt	nt	-1.6	nt	-1.4
COCCn1c(-c2ccc(OC)cc2)cnc1SCC(=O)Nc1cccc2ccccc12	1.5	26.9	0.292	-24.0	77.3*	-1.8
CC(C(=O)N(C)Cc1ccccc1)N1CCN(C/C=C/c2ccccc2)CC1 (configuration not stated)	1.7	15.2	0.567	60.4*	nt	1.3
Cc1cc[n+](C(C)C(=O)c2ccc(-c3ccccc3)cc2)cc1 (configuration not stated)	1.4	5.4	-0.983	73.3*	89.9*	2.4
O=C(Nc1cccc(F)c1)N1CCCC(CNS(=O)(=O)Cc2ccccc2)C1 (configuration not stated)	-0.1	-20.1	-0.707	-3.3	91.8*	3.5
